Experimental data pooled from the literature.
Each line is one published result; the experiments were not run side by side.
gag-pol protease: Gag-Pol polyprotein, protease (gag-pol, Human immunodeficiency virus type 1 group M subtype B, UniProt P04585)
CES1: Liver carboxylesterase 1 (CES1, Homo sapiens, UniProt P23141)
F2: Prothrombin (F2, Homo sapiens, UniProt P00734)
KCNH2: Voltage-gated inwardly rectifying potassium channel KCNH2 (KCNH2, Homo sapiens, UniProt Q12809)
tlpQ: tlpQ (Pseudomonas aeruginosa, UniProt Q9I0I4)

COc1ccc(S(=O)(=O)N(CC(C)C)C[C@@H](O)[C@H](Cc2ccccc2)NC(=O)O[C@@H]2CCC[C@@]23CCO[C@@H](c2ccccc2OC)C3)cc1 — Ki (gag-pol protease; enzyme activity, inhibitor): 0.0167 µM
COc1c2c(cc3c1-c1c(cc4c(c1OC)OCO4)C[C@H](C)[C@H](C)C3)OCO2 — Ki (CES1; enzyme activity, inhibitor): 0.0898 µM
CCOC(=O)c1ccc(OC(=O)CCCCCN=C(N)N)cc1 — IC50 (F2; enzyme activity, inhibitor): 0.588 µM
COCCC(=O)N[C@@H](CCC(N)=O)C(=O)N[C@@H](Cc1ccccc1)C(=O)N[C@@H](CCCNC(=N)N)C(=O)c1nc2ccccc2s1 — Ki (F2; cell-free assay): > 10 µM
COc1cc2c(cc1OC)CN(CCc1ccc(NC(=O)c3cccc4c(=O)c5cccc(OC)c5[nH]c34)cc1)CC2 — Ki (5-hydroxytryptamine receptor 1B (HTR1B, Homo sapiens, UniProt P28222); cell-free assay): > 10 µM
O=c1c2cc(Cl)ccc2[nH]c(=S)n1Cc1cccnc1 — IC50 (KCNH2; ion current, inhibitor, patch clamp; pH 7.4): > 10 µM
Cn1c(=O)n(CCCCN2CCC3(CC2)OCc2ccccc23)c2ccccc21 — Ki (Sodium-dependent dopamine transporter (Slc6a3, Rattus norvegicus, UniProt P23977); ligand displacement, radioligand; cell membranes): 0.311 µM
CC1=C(O)C(=O)C=C2C1=CC=C1[C@@]2(C)CC[C@@]2(C)[C@@H]3C[C@](C)(C(=O)O)CC[C@]3(C)CC[C@]12C — Kd (Aldo-keto reductase family 1 member B10 (AKR1B10, Homo sapiens, UniProt O60218); binding, BLI): 2.41 µM
COc1ccc(S(=O)(=O)N(CC(C)C)C[C@@H](O)[C@H](Cc2ccccc2)NC(=O)O[C@@H]2CCC[C@@]23CCO[C@@H](c2cccc(OC)c2)C3)cc1 — Ki (gag-pol protease; enzyme activity, inhibitor): 1.14 µM
NC[C@H](O)c1ccc(O)c(O)c1 — Kd (tlpQ; binding, ITC): > 1000 µM
O=c1c2cc(Cl)c(CO)cc2[nH]c(=S)n1Cc1cccnc1 — IC50 (KCNH2; ion current, inhibitor, patch clamp; pH 7.4): > 10 µM
NCCc1c[nH]c2ccc(O)cc12 — Kd (tlpQ; binding, ITC): > 1000 µM
COc1ccc(S(=O)(=O)N(CC(C)C)C[C@@H](O)[C@H](Cc2ccccc2)NC(=O)O[C@H]2CCC[C@@]23CCO[C@@H](c2cc(OC)cc(OC)c2)C3)cc1 — Ki (gag-pol protease; enzyme activity, inhibitor): 0.0026 µM
C=CCc1ccc(O)c(-c2cc(CC=C)ccc2O)c1 — Ki (CES1; enzyme activity, inhibitor): 0.094 µM
N=C(N)NCCC[C@H](NC(=O)[C@H](Cc1ccccc1)NC(=O)[C@H](CCC(N)=O)NC(=O)OCc1ccccc1)C(=O)c1nccs1 — Ki (F2; cell-free assay): 0.994 µM
